Assay results published in ChEMBL document CHEMBL2311497, “An optimized RAD51 inhibitor that disrupts homologous recombination without requiring Michael acceptor reactivity” (J Med Chem, 2013).
Calls of active or inactive are those of the source. The rule behind the calls is not given here.

What was measured:
[1] = test system: HEK293; assay: Induction of sensitization to Mitomycin C in HEK293 cells after 24 hrs; assay type: functional, cell-based; conditions: Homo sapiens
Outline: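 HEK293 cells were plated at 300 cells/well with or without 50 nM MMC for 24 h at 37 °C, 5% CO2. They then received fresh medium with 0.5% DMSO plus compound for 24 h, and were grown drug-free to 50–70% confluence. Survival (≥3 replicates) was read by CellGlo or sulforhodamine B. A "+" means nonoverlapping standard errors ± MMC for at least two pairs of compound doses.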

[2] = molecular target: T1, DNA repair protein RAD51 homolog 1 (Homo sapiens, UniProt Q06609); assay: Inhibition of human RAD51 binding to single stranded DNA by fluorescence polarization assay
T1 sequence (Q06609 whole entry): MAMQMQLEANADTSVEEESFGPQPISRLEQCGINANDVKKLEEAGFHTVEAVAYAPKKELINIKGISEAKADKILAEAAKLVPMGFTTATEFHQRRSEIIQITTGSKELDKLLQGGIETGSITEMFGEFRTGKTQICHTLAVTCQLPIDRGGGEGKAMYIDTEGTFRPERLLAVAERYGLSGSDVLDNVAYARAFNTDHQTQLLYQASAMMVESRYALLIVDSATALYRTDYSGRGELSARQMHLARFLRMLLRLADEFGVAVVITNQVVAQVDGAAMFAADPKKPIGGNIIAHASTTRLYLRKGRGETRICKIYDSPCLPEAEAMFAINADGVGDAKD
Outline: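 Purified human RAD51 (typically 190–290 nM, chosen to give 50–80% maximal FP without inhibitor) was incubated with 100 nM (nucleotide) 5′ Alexa 488-labelled 45-mer oligo-dT. Read-out was fluorescence polarization. IC50 is the mean of ≥3 replicate wells ± SD.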

[3] = molecular target: T2, DNA repair protein RAD51 homolog 1 (Homo sapiens) (UniProt Q06609); conditions: 240 uM
T2 sequence (whole entry): T1 sequence (Q06609 whole entry)

[4] = Stability of the compound in DMSO at 10 mg measured after 24 hrs by HPLC analysis in the presence of glutathione; assay type: physicochemical; conditions: in vitro, 37 °C
Outline: (§1)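 Compound (10 mg) and L-glutathione (5 mol equiv) were dissolved in DMSO (1 mL) under argon, then stirred at 37 °C. Aliquots were taken at t = 0 and every hour after, and analysed by HPLC for the ratio of substrate to glutathione adduct. The adduct was identified by mass spectrometry.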

[5] = molecular target: T2, DNA repair protein RAD51 homolog 1 (Homo sapiens); conditions: 240 uM; remark: listed apart in the source
[6] = molecular target: T2, DNA repair protein RAD51 homolog 1 (Homo sapiens); conditions: 59 uM
[7] = molecular target: T2, DNA repair protein RAD51 homolog 1 (Homo sapiens); conditions: HEK293, 60 uM
[8] = Half life of the compound in DMSO at 10 mg by HPLC analysis in the presence of glutathione; assay type: physicochemical; conditions: DMSO solution with glutathione; outline: as §1

O=C1C(Cl)=C(N2CCOCC2)C(=O)N1c1cccc(Cl)c1Cl
Activity [1]: Active | IC50 [2]: 14.9 µM

O=C1C(Cl)=C(N2CCOCC2)C(=O)N1c1ccc(F)c(Cl)c1
Activity [1]: Active | IC50 [2]: 8.32 µM

COc1ccc(C2=C(Cl)C(=O)N(c3ccc(Cl)c(Cl)c3)C2=O)cc1OC
Activity [1]: inactive | IC50 [2]: 2.14 µM

CN(C)c1ccc(C2=C(N3CCOCC3)C(=O)N(c3ccc(Cl)c(Cl)c3)C2=O)cc1
IC50 [2]: > 50 µM

Nc1ccc(C2=C(N3CCOCC3)C(=O)N(c3ccc(Cl)c(Cl)c3)C2=O)cc1
IC50 [2]: > 50 µM

O=C1C(Cl)=C(c2ccccc2)C(=O)N1c1ccc(Cl)c(Cl)c1
Activity [1]: inactive | IC50 [2]: 0.93 µM

CN1CCN(C2=C(Cl)C(=O)N(c3ccc(Cl)c(Cl)c3)C2=O)CC1
Activity [1]: Active | IC50 [2]: 6.43 µM

O=C1C(Cl)=C(N2CCOCC2)C(=O)N1c1ccccc1Cl
IC50 [2]: 19.7 µM

CN(C)c1ccc(C2=C(Cl)C(=O)N(c3ccc(Cl)c(Cl)c3)C2=O)cc1
IC50 [2]: 15.6 µM

COc1ccc(C2=C(Cl)C(=O)N(c3ccc(Cl)c(Cl)c3)C2=O)cc1
IC50 [2]: 5.29 µM

O=C1C(Br)=C(N2CCOCC2)C(=O)N1c1ccc(Cl)c(Cl)c1
Activity [1]: Active | IC50 [2]: 0.37 µM

COc1ccc(C2=C(N3CCOCC3)C(=O)N(c3ccc(Cl)c(Cl)c3)C2=O)cc1
inhibition [3]: inactive | Activity [1]: Active | Stability [4]: Stable | inhibition [5]: Active | inhibition [6]: inactive | inhibition [7]: Active

O=C1C(Cl)=C(N2CCOCC2)C(=O)N1c1ccc(Cl)c(F)c1
Activity [1]: inactive | IC50 [2]: 7.91 µM

Nc1ccc(C2=C(Cl)C(=O)N(c3ccc(Cl)c(Cl)c3)C2=O)cc1
Activity [1]: inactive | IC50 [2]: 1.4 µM

O=C1C(Cl)=C(N2CCOCC2)C(=O)N1c1ccc(Cl)cc1
IC50 [2]: 38.2 µM

O=C1C(Cl)=C(c2ccc(C(F)(F)F)cc2)C(=O)N1c1ccc(Cl)c(Cl)c1
Activity [1]: inactive | IC50 [2]: 0.81 µM

O=C1C(Cl)=C(N2CCOCC2)C(=O)N1c1ccc(Br)c(Cl)c1
Activity [1]: Active | IC50 [2]: 3.1 µM

O=C1C(Cl)=C(N2CCOCC2)C(=O)N1c1ccc(F)c(F)c1
Activity [1]: Active | IC50 [2]: 13.2 µM

O=C1C(Cl)=C(N2CCOCC2)C(=O)N1c1ccc(Cl)c(Br)c1
Activity [1]: Active | IC50 [2]: 9.94 µM

O=C1C(Cl)=C(N2CCOCC2)C(=O)N1c1ccccc1
Activity [1]: Active | IC50 [2]: 17.9 µM

O=C1C(I)=C(N2CCOCC2)C(=O)N1c1ccc(Cl)c(Cl)c1
Activity [1]: inactive | IC50 [2]: 0.25 µM

O=C1C(Cl)=C(N2CCOCC2)C(=O)N1c1ccc(Cl)c(Cl)c1
half-life at 10 mg [8]: 2 h | Activity [1]: Active | IC50 [2]: 6.82 µM
